From ChEMBL document CHEMBL1125677, “New derivatives of kanamycin B obtained by combined modifications in positions 1 and 6". Synthesis, microbiological properties, and in vitro and computer-aided toxicological evaluation” (J Med Chem, 1991)
In brackets after ≈: the same amount, converted by molar mass.

Columns and labels:
Escherichia coli [1] = experiment: Minimum inhibitory concentration was measured against Escherichia coli 73110901 producing AAC-(6')-I) modifying enzyme; assay type: functional
In short: (§1)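 Agar dilution and microtiter broth dilution, with incubation in Mueller-Hinton medium; MIC expressed in mg/L.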

Klebsiella pneumoniae [2] = experiment: (§2) Minimum inhibitory concentration was measured against Klebsiella pneumoniae 7608271 producing AAC-(3)-II modifying enzyme; assay type: functional; in short: as §1
Escherichia coli [3] = experiment: Minimum inhibitory concentration was measured against Escherichia coli 76070703 producing AAC-(3)-I modifying enzyme; assay type: functional
In short: (§3)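 MICs were determined by agar dilution and by microtiter (broth) dilution in Mueller-Hinton medium against strains producing defined aminoglycoside-modifying enzymes. Values are reported in mg/L.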

Klebsiella pneumoniae [4] = experiment: Minimum inhibitory concentration was measured against Klebsiella pneumoniae 75012101 producing AAD-(2'')-modifying enzyme; assay type: functional; in short: as §1
Escherichia coli [5] = experiment: Minimum inhibitory concentration was measured against Escherichia coli 0000JR66 producing AAD-(2'')-modifying enzyme; assay type: functional; in short: as §1
Serratia marcescens [6] = experiment: Minimum inhibitory concentration was measured against Serratia marcescens 75012711 producing AAD-(2'')+AAC(6'') modifying enzyme; assay type: functional; in short: as §1
Providencia stuartii [7] = experiment: Minimum inhibitory concentration was measured against Providencia stuartii 75082808 producing AAC-(2'') modifying enzyme; assay type: functional; in short: as §1
Staphylococcus aureus [8] = experiment: Minimum inhibitory concentration was measured against Staphylococcus aureus 76080401 producing AAD-(4')) modifying enzyme; assay type: functional; in short: as §1
Klebsiella pneumoniae [9] = experiment: Minimum inhibitory concentration was measured against Klebsiella pneumoniae 760070702 producing AAC-(3)-I modifying enzyme; assay type: functional; in short: as §1
Klebsiella pneumoniae [10] = experiment: Minimum inhibitory concentration was measured against Klebsiella pneumoniae ATCC 13883; assay type: functional; in short: as §1
Escherichia coli [11] = experiment: Minimum inhibitory concentration was measured against Escherichia coli OLA 290R5 producing AAD-(2'')-modifying enzyme; assay type: functional; in short: as §3
Serratia marcescens [12] = experiment: Minimum inhibitory concentration was measured against Serratia marcescens S20.; assay type: functional; in short: as §1
Pseudomonas aeruginosa = experiment: Minimum inhibitory concentration was measured against Pseudomonas aeruginosa ATCC 27853; assay type: functional; in short: as §1
Escherichia coli [13] = experiment: Minimum inhibitory concentration was measured against Escherichia coli 72091801 producing AAC-(3)-I modifying enzyme; assay type: functional; in short: as §3
Escherichia coli [14] = experiment: Minimum inhibitory concentration was measured against Escherichia coli ATCC 25992.; assay type: functional; in short: as §1
Escherichia coli [15] = experiment: Minimum inhibitory concentration was measured against Escherichia coli 71120101 producing AAD-(4')) modifying enzyme; assay type: functional; in short: as §3
Serratia marcescens [16] = experiment: Minimum inhibitory concentration was measured against Serratia marcescens S69.; assay type: functional; in short: as §1
Klebsiella pneumoniae [17] = experiment: as §2; assay type: functional; in short: as §1; remark: listed apart in the source
Escherichia coli [18] = experiment: Minimum inhibitory concentration was measured against Escherichia coli 00000589 producing APH-(3'') modifying enzyme; assay type: functional; in short: as §3
[19] = tested on: Staphylococcus epidermidis; experiment: Minimum inhibitory concentration was measured against Staphylococcus epidermidis ATCC 12228.; assay type: functional; in short: as §1
Serratia marcescens [20] = experiment: Minimum inhibitory concentration was measured against Serratia marcescens ATCC 8100; assay type: functional; in short: as §1
Staphylococcus aureus [21] = experiment: Minimum inhibitory concentration was measured against Staphylococcus aureus ATCC 25923; assay type: functional; in short: as §1
Bacillus subtilis = experiment: Minimum inhibitory concentration was measured against Bacillus subtilis ATCC 6633.; assay type: functional; in short: as §1
Escherichia coli [22] = experiment: Minimum inhibitory concentration was measured against Escherichia coli 001574-1 producing APH-(3'') modifying enzyme; assay type: functional; in short: as §3
Klebsiella pneumoniae [23] = experiment: Minimum inhibitory concentration was measured against Klebsiella pneumoniae 00GT3020 producing AAD-(2'')-modifying enzyme; assay type: functional; in short: as §3
Enterobacter cloacae = experiment: Minimum inhibitory concentration was measured against Enterobacter cloacae ATCC 23355; assay type: functional; in short: as §1
Salmonella typhimurium [24] = experiment: (§4) Minimum inhibitory concentration was measured against Salmonella Typhimurium ATCC 14028; assay type: functional; in short: as §1
Salmonella typhimurium [25] = experiment: as §4; assay type: functional, salmonella typhimurium a; settings: Salmonella enterica; in short: as §1
Providencia stuartii [26] = experiment: Minimum inhibitory concentration was measured against Providencia stuartii 72052305 producing AAC-(2'') modifying enzyme; assay type: functional; in short: as §1
Serratia marcescens [27] = experiment: microbe, parasite or virus in culture
Providencia stuartii [28] = experiment: Minimum inhibitory concentration was measured against Providencia stuartii 00000164 producing AAC-(2'') modifying enzyme; assay type: functional; in short: as §1
[29] = in the assay text read “AAC-(2')” for “AAC-(2'')”

Compound	MIC (Escherichia coli [1]) [µg/mL]	MIC (Klebsiella pneumoniae [2]) [µg/mL]	MIC (Escherichia coli [3]) [µg/mL]	MIC (Serratia marcescens [6]) [µg/mL]	MIC (Klebsiella pneumoniae [10]) [µg/mL]	MIC (Escherichia coli [11]) [µg/mL]	MIC (Serratia marcescens [12]) [µg/mL]	MIC (Pseudomonas aeruginosa) [µg/mL]	MIC (Escherichia coli [13]) [µg/mL]	MIC (Escherichia coli [14]) [µg/mL]	MIC (Escherichia coli [15]) [µg/mL]	MIC (Serratia marcescens [16]) [µg/mL]	MIC (Escherichia coli [18]) [µg/mL]	MIC [19] [µg/mL]	MIC (Serratia marcescens [20]) [µg/mL]	MIC (Staphylococcus aureus [21]) [µg/mL]	MIC (Bacillus subtilis) [µg/mL]	MIC (Escherichia coli [22]) [µg/mL]	MIC (Klebsiella pneumoniae [23]) [µg/mL]	MIC (Enterobacter cloacae) [µg/mL]	also measured
CNC1C(O)C(OC2C(O)C(OC3OC([C@@H](C)N)CCC3N)C(N)CC2(N)CO)OCC1(C)O (stereo partly specified)	8 (≈ 16.2 µM)	1 (≈ 2.03 µM)	2 (≈ 4.05 µM)	2 (≈ 4.05 µM)	–	–	–	–	–	–	–	–	–	–	–	–	–	–	–	–	MIC (Klebsiella pneumoniae [4]): 2 µg/mL (≈ 4.05 µM); MIC (Escherichia coli [5]): 8 µg/mL (≈ 16.2 µM); MIC (Providencia stuartii [7]; [29]): 8 µg/mL (≈ 16.2 µM); MIC (Staphylococcus aureus [8]): 0.5 µg/mL (≈ 1.01 µM); MIC (Klebsiella pneumoniae [9]): 1 µg/mL (≈ 2.03 µM)
GENTAMICIN	4	–	128	32	1	64	128	1	2	1	2	128	2	1	1	1	1	1	32	1	MIC (Klebsiella pneumoniae [17]): 256 µg/mL; MIC (Providencia stuartii [7]; pseudomonas stuartii): 64 µg/mL; MIC (Salmonella typhimurium [24]; Salmonella enterica subsp. enterica serovar Typhimurium): 1 µg/mL
[N-]=[N+]=NCC1OC(OC2C(O)C(OC3OC(CN)C(O)C(O)C3N)C(N)CC2(N)CO)C(O)C(N)C1O (stereo unspecified)	–	–	–	–	0.5 (≈ 0.928 µM)	–	> 64	> 128	–	1 (≈ 1.86 µM)	–	> 64	–	1 (≈ 1.86 µM)	2 (≈ 3.71 µM)	0.5 (≈ 0.928 µM)	2 (≈ 3.71 µM)	–	–	0.25 (≈ 0.464 µM)	MIC (Salmonella typhimurium [25]): 1 µg/mL (≈ 1.86 µM)
NCC1OC(OC2C(N)CC(N)(CO)C(OC3OC(CCl)C(O)C(N)C3O)C2O)C(N)C(O)C1O (stereo unspecified)	128 (≈ 241 µM)	> 256	–	> 256	0.5 (≈ 0.94 µM)	8 (≈ 15 µM)	> 64	> 128	> 256	1 (≈ 1.88 µM)	128 (≈ 241 µM)	> 64	> 128	0.5 (≈ 0.94 µM)	2 (≈ 3.76 µM)	0.5 (≈ 0.94 µM)	1 (≈ 1.88 µM)	2 (≈ 3.76 µM)	> 256	0.25 (≈ 0.47 µM)	MIC (Providencia stuartii [26]): 32 µg/mL (≈ 60.2 µM); MIC (Serratia marcescens [27]): 8 µg/mL (≈ 15 µM); MIC (Klebsiella pneumoniae [4]): 16 µg/mL (≈ 30.1 µM); MIC (Escherichia coli [5]): > 256 µg/mL; MIC (Staphylococcus aureus [8]): 256 µg/mL (≈ 481 µM); MIC (Providencia stuartii [28]): 256 µg/mL (≈ 481 µM); MIC (Klebsiella pneumoniae [9]): 1 µg/mL (≈ 1.88 µM); MIC (Salmonella typhimurium [24]; Salmonella enterica): 2 µg/mL (≈ 3.76 µM)
NCC1OC(OC2C(N)CC(N)(CO)C(OC3OC(CO)C(O)C(N)C3O)C2O)C(N)C(O)C1O (stereo unspecified)	> 128	> 128	–	> 128	0.25 (≈ 0.487 µM)	8 (≈ 15.6 µM)	> 64	> 128	> 128	0.5 (≈ 0.974 µM)	> 128	> 64	> 128	0.25 (≈ 0.487 µM)	1 (≈ 1.95 µM)	0.25 (≈ 0.487 µM)	0.5 (≈ 0.974 µM)	4 (≈ 7.79 µM)	> 128	0.25 (≈ 0.487 µM)	MIC (Providencia stuartii [26]): 16 µg/mL (≈ 31.2 µM); MIC (Serratia marcescens [27]): 4 µg/mL (≈ 7.79 µM); MIC (Klebsiella pneumoniae [4]): 4 µg/mL (≈ 7.79 µM); MIC (Escherichia coli [5]): > 128 µg/mL; MIC (Staphylococcus aureus [8]): > 128 µg/mL; MIC (Providencia stuartii [28]): > 128 µg/mL; MIC (Klebsiella pneumoniae [9]): 1 µg/mL (≈ 1.95 µM); MIC (Salmonella typhimurium [24]; Salmonella enterica): 1 µg/mL (≈ 1.95 µM)
CC(=O)NCC1OC(OC2C(O)C(OC3OC(CN)C(O)C(O)C3N)C(N)CC2(N)CO)C(O)C(N)C1O (stereo unspecified)	–	–	–	–	2 (≈ 3.61 µM)	–	> 64	> 128	–	4 (≈ 7.21 µM)	–	> 64	–	1 (≈ 1.8 µM)	16 (≈ 28.8 µM)	1 (≈ 1.8 µM)	8 (≈ 14.4 µM)	–	–	0.25 (≈ 0.451 µM)	MIC (Salmonella typhimurium [25]): 8 µg/mL (≈ 14.4 µM)
NC[C@H]1O[C@H](O[C@H]2[C@H](O)[C@@H](O[C@H]3O[C@H](CO)[C@@H](O)[C@H](N)[C@H]3O)[C@H](N)C[C@@H]2N)[C@H](N)[C@@H](O)[C@@H]1O [BEKANAMYCIN]	–	–	–	–	0.25 (≈ 0.517 µM)	–	> 64	> 128	–	1 (≈ 2.07 µM)	–	> 64	–	0.25 (≈ 0.517 µM)	1 (≈ 2.07 µM)	0.5 (≈ 1.03 µM)	0.5 (≈ 1.03 µM)	–	–	0.25 (≈ 0.517 µM)	MIC (Salmonella typhimurium [24]; Salmonella enterica): 1 µg/mL (≈ 2.07 µM)
NCC[C@H](O)C(=O)N[C@@H]1C[C@H](N)[C@@H](O[C@H]2O[C@H](CN)[C@@H](O)[C@H](O)[C@H]2O)[C@H](O)[C@H]1O[C@H]1O[C@H](CO)[C@@H](O)[C@H](N)[C@H]1O [AMIKACIN]	256 (≈ 437 µM)	–	4 (≈ 6.83 µM)	2 (≈ 3.42 µM)	–	2 (≈ 3.42 µM)	8 (≈ 13.7 µM)	–	8 (≈ 13.7 µM)	4 (≈ 6.83 µM)	4 (≈ 6.83 µM)	2 (≈ 3.42 µM)	8 (≈ 13.7 µM)	–	–	1 (≈ 1.71 µM)	–	2 (≈ 3.42 µM)	2 (≈ 3.42 µM)	1 (≈ 1.71 µM)	MIC (Providencia stuartii [26]): 1 µg/mL (≈ 1.71 µM); MIC (Serratia marcescens [27]): 1 µg/mL (≈ 1.71 µM); MIC (Providencia stuartii [7]; [29]): 16 µg/mL (≈ 27.3 µM); MIC (Providencia stuartii [28]): 16 µg/mL (≈ 27.3 µM)
